# Results: ChEMBL document CHEMBL2407035, “Identification of novel chromone based sulfonamides as highly potent and selective inhibitors of alkaline phosphatases” (Eur J Med Chem, 2013)
# Active and inactive are the calls of the source. The rule behind the calls is not given here.
# Tests used:
# [1] = target: T1, Alkaline phosphatase, tissue-nonspecific isozyme (Bos taurus, UniProt P09487); test: Inhibition of bovine kidney […] alkaline phosphatase using p-NPP as substrate treated 10 mins before substrate addition measured after 30 mins by spectrophotometric assay
# T1 sequence (P09487 whole entry): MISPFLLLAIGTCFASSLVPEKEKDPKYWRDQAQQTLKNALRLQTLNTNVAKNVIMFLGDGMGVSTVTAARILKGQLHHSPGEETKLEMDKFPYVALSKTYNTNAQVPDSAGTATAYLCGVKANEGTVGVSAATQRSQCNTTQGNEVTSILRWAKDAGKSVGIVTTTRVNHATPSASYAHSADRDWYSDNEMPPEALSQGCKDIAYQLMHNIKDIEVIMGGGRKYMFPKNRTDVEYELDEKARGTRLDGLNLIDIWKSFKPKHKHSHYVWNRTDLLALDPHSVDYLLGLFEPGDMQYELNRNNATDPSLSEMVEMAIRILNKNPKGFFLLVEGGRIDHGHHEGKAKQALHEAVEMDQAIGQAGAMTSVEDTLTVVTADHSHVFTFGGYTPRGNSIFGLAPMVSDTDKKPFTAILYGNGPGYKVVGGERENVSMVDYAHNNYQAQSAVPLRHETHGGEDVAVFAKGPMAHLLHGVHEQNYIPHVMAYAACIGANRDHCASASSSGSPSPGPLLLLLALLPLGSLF
# Method in brief: (§1)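 Calf intestinal ALP (0.025 U/mL) or TNALP (0.5 U/mL) in 50 mM Tris-HCl, 5 mM MgCl₂, 0.1 mM ZnCl₂, pH 9.5 with compound (1% DMSO final), 10 min. Started with 0.5 mM p-NPP, 30 min at 37 °C, p-nitrophenolate read at 405 nm. Screened at 0.1 mM. Actives (>50%) got 8–10 dilutions, 1 mM to 10 nM, three times in triplicate. IC50 by nonlinear fit, Ki by Cheng–Prusoff.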
# [2] = Inhibition of porcine kidney […] alkaline phosphatase using p-NPP as substrate treated 10 mins before substrate addition measured after 30 mins by spectrophotometric assay; set-up: species or system Sus scrofa; method in brief: as §1
# [3] = target: 5'-nucleotidase (Homo sapiens) (UniProt P21589); test: Inhibition of human Ecto-5'-NT expressed in african green monkey COS7 cells using AMP as substrate at 0.1 mM preincubated for 10 mins measured after 10 mins; format: cell-based; conditions: COS-7
# Chain of 5'-nucleotidase (Homo sapiens) (P21589 whole entry): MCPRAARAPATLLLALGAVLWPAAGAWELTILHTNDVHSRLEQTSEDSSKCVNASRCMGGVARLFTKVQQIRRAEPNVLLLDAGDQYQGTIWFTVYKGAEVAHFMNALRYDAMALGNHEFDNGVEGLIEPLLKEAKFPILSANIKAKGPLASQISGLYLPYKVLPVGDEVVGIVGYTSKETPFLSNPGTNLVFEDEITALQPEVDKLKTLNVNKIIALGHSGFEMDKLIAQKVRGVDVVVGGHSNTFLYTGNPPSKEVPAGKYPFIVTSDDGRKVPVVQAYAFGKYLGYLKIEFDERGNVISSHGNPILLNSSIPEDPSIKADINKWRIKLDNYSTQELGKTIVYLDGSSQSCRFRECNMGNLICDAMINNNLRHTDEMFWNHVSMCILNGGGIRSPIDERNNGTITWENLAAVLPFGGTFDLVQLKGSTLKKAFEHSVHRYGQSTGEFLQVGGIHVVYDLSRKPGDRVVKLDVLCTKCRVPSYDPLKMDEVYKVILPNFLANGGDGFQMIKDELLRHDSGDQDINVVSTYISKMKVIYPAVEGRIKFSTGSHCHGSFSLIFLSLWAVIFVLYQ
# Method in brief: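 Human ecto-5'-NT from membrane extracts of transfected COS-7 cells (6.94 µg/mL). Preincubated with compound 10 min at 37 °C in 10 mM Hepes, 2 mM MgCl₂, 1 mM CaCl₂, pH 7.4. Started with 500 µM AMP, 10 min at 37 °C, stopped at 99 °C for 20 min. Adenosine quantified by capillary electrophoresis, UV at 260 nm, with <10% substrate conversion.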
# [4] = target: Intestinal-type alkaline phosphatase (Bos taurus, UniProt P19111); test: Inhibition of bovine intestinal alkaline phosphatase using p-NPP as substrate treated 10 mins before substrate addition measured after 30 mins by spectrophotometric assay; method in brief: as §1
# Chain of Intestinal-type alkaline phosphatase (P19111 whole entry): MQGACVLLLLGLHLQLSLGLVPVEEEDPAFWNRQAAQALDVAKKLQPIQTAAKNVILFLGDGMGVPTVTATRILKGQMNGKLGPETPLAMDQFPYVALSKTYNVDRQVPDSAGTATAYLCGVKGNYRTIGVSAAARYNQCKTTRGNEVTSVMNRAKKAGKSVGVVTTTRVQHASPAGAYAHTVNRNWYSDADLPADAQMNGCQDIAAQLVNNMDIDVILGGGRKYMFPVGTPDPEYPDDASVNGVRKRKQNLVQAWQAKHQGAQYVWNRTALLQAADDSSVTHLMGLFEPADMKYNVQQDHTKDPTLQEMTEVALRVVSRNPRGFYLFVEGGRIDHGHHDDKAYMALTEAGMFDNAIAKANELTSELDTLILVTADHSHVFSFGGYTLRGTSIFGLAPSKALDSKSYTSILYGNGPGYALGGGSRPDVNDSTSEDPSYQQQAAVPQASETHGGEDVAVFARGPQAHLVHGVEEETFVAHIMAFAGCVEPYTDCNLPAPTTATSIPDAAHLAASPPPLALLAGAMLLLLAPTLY
# [5] = target: Intestinal-type alkaline phosphatase (Bos taurus) (UniProt P19111); test: Competitive inhibition of bovine intestinal alkaline phosphatase using p-NPP as substrate by Double-reciprocal plot analysis
# Chain of Intestinal-type alkaline phosphatase (Bos taurus) (P19111 20-506 limits assumed): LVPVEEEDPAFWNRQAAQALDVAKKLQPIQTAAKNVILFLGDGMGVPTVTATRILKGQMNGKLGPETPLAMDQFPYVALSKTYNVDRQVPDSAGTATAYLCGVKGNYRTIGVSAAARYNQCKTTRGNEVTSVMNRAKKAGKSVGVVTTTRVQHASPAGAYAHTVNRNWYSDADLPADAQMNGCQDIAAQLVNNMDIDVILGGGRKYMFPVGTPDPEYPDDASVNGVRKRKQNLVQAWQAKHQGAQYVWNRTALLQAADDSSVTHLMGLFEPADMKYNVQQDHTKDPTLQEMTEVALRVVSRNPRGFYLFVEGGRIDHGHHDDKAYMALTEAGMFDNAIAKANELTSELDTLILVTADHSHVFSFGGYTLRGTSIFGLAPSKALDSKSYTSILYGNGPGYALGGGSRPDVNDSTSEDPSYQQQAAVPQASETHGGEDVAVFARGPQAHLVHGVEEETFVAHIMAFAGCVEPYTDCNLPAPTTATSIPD
# Method in brief: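 Calf intestinal ALP kinetics: initial velocities measured with 4-NPP at 0.01-1 mM and inhibitor at 0, 100 and 300 nM. Double-reciprocal plots (1/[S] vs 1/v) were used to assign the inhibition mode. Buffer is 50 mM Tris-HCl, 5 mM MgCl₂, 0.1 mM ZnCl₂, pH 9.5, read at 405 nm.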
SMILES,Ki [1] [µM],Ki [2] [µM],inhibition [3] [%],Ki [4] [µM],inhibition [5]
CCOC1Oc2ccccc2C(=O)/C1=C\Nc1ccc(S(N)(=O)=O)cc1 (centres undefined),6.8,10.9,5.7,90.6,–
CCOC1Oc2ccccc2C(=O)/C1=C\Nc1cccc(S(N)(=O)=O)c1 (centres undefined),41,41.7,0,33.5,–
CCOC1Oc2ccc(CC)cc2C(=O)/C1=C\Nc1ccccc1S(N)(=O)=O (centres undefined),29,18,4,0.4,–
CCOC1Oc2ccc(CC)cc2C(=O)/C1=C\Nc1cccc(S(N)(=O)=O)c1 (centres undefined),16.8,20.1,30,2.1,–
CCOC1Oc2ccc(Br)cc2C(=O)/C1=C/Nc1ccc(S(=O)(=O)Nc2ccccn2)cc1 (centres undefined),74,73.6,0,9.3,–
CCOC1Oc2ccccc2C(=O)/C1=C/Nc1ccc(S(=O)(=O)Nc2ccc(OC)nn2)cc1 (centres undefined),38,52.5,0,7.8,–
CCOC1Oc2ccc(CC)cc2C(=O)/C1=C\Nc1ccc(S(N)(=O)=O)cc1 (centres undefined),60,68.8,13,2.6,–
CCOC1Oc2ccc(Br)cc2C(=O)/C1=C\Nc1ccc(S(N)(=O)=O)cc1 (centres undefined),48,44.6,52,0.41,–
CCOC1Oc2ccc(F)cc2C(=O)/C1=C\Nc1cccc(S(N)(=O)=O)c1 (centres undefined),18,19.9,0,17.1,–
CCOC1Oc2ccc(F)cc2C(=O)/C1=C/Nc1ccc(S(=O)(=O)Nc2nnc(C)s2)cc1 (centres undefined),21,31.8,0,0.01,–
CCOC1Oc2c(Br)cc(Br)cc2C(=O)/C1=C\Nc1ccc(S(N)(=O)=O)cc1 (centres undefined),63,55.3,43,5.1,–

# The remaining lines, values ahead:
Ki [1] [µM],Ki [2] [µM],inhibition [3] [%],Ki [4] [µM],inhibition [5],SMILES
26,67.9,54,0.8,–,CCOC1Oc2c(Br)cc(Br)cc2C(=O)/C1=C\Nc1cccc(S(N)(=O)=O)c1 (centres undefined)
0.13,–,0,0.021,Active,O=c1c(C2Nc3ccccc3S(=O)(=O)N2)coc2ccc(Br)cc12 (centres undefined)
23,35.4,0,7.8,–,CCOC1Oc2ccccc2C(=O)/C1=C/Nc1ccc(S(=O)(=O)Nc2cc(OC)nc(OC)n2)cc1 (centres undefined)
22,21.2,0,0.41,–,CCOC1Oc2ccccc2C(=O)/C1=C/Nc1ccc(S(=O)(=O)Nc2ccccn2)cc1 (centres undefined)
29,11.7,63,0.2,–,CCOC1Oc2c(Br)cc(Br)cc2C(=O)/C1=C\Nc1ccccc1S(N)(=O)=O (centres undefined)
27,21.3,0,0.049,–,O=c1c(C2Nc3ccccc3S(=O)(=O)N2)coc2ccccc12 (centres undefined)
0.25,0.079,26,0.085,–,CCOC1Oc2ccccc2C(=O)/C1=C/Nc1ccc(S(=O)(=O)Nc2nnc(C)s2)cc1 (centres undefined)
43,2.8,0,0.78,–,O=c1c(C2Nc3ccccc3S(=O)(=O)N2)coc2ccc(F)cc12 (centres undefined)
44,51.3,0,8.7,–,CCOC1Oc2ccc(Br)cc2C(=O)/C1=C\Nc1cccc(S(N)(=O)=O)c1 (centres undefined)
220,66.8,16,1.43,–,CCOC1Oc2ccc(F)cc2C(=O)/C1=C\Nc1ccc(S(N)(=O)=O)cc1 (centres undefined)
